Measured values gathered from unrelated publications.
Target: Mitogen-activated protein kinase 3 (MAPK3, Homo sapiens, UniProt P27361)

Structure (SMILES) | observed | action | method | cells | concentration | endpoint | result
Cn1c2c(c3ccc(Cl)c(Cl)c31)C(C#N)C(C)(C)NC2=O (stereo not shown) | thermal stability | – | DSF | – | 10 µM | ΔTm | 0.1 °C
Nc1nc(NC2CCCCC2)sc1C(=O)c1ccccc1 | enzyme activity | inhibitor | – | – | 10 µM | remaining activity | 20%
c1nc2c(Nc3ccc4c(c3)OCCO4)nc(Nc3ccc4c(c3)OCCO4)nc2[nH]1 | enzyme activity | inhibitor | – | – | 10 µM | activity vs control | 94%
Cn1c2c(c3ccc(Cl)c(Cl)c31)C(C#N)C1(CCOCC1)NC2=O (stereo not shown) | thermal stability | – | DSF | – | 10 µM | ΔTm | 0.1 °C
COc1cc2ncnc(Nc3ccc(Oc4ccccc4)c(C)c3C)c2cc1OC | enzyme activity | inhibitor | – | – | 1 µM | inhibition | 0%
Cc1cc(C)c(-n2ccn3nc(-c4cccnc4)cc23)cc1NC(=O)c1cc(C#N)cc(S(F)(F)(F)(F)F)c1 | cell-free assay | – | competition with immobilised ligand | – | 0.1 µM | remaining binding | 95.2%
N#CCCc1ccc2c(c1)-c1[nH]c3ccc([N+](=O)[O-])cc3c1CC(=O)N2 | cell-free assay | – | – | – | 0.5 µM | remaining signal | 95.1%
CC(C)(C)c1nc(-c2cccc(NS(=O)(=O)c3c(F)cccc3F)c2F)c(-c2ccnc(N)n2)s1 | enzyme activity | inhibitor | radiometric | – | 1 µM | remaining activity | 92%
O=C(Nc1cnn(-c2csc(C(=O)NC3COC3)c2)c1)Nc1c(F)cccc1Cl | enzyme activity | inhibitor | – | – | 5 µM | remaining activity | 92.4%
Cc1ccc(C(=O)Nc2ccc(CN3CCN(C)CC3)c(C(F)(F)F)c2)cc1C#Cc1cnc2cccnn12 | enzyme activity | inhibitor | – | – | 23.5 nM | remaining activity | 100%
COc1ccc(COc2ccc(Cc3cnc(N)nc3N)cc2OC)cc1 | cell-free assay | – | – | – | 0.5 µM | remaining signal | 99.1%
COc1cc(Nc2cnc(C#N)c(O[C@H](C)CN(C)C)n2)ncc1-c1cnn(C)c1 | enzyme activity | inhibitor | radiometric | – | 10 µM | remaining activity | 71%
CCN1CCN(Cc2ccc(NC(=O)c3ccc(C)c(/C=C/c4cnc5[nH]ccc5c4OC)c3)cc2C(F)(F)F)CC1 | target engagement in cells | inhibitor | chemoproteomics | A-375 | 5 µM | inhibition | -26.3%
CN1CCC2(CC1)NC(=O)c1c(c3ccc(Cl)c(Cl)c3n1C)C2C#N (racemic) | thermal stability | – | DSF | – | 10 µM | ΔTm | 0.3 °C
O=C1Nc2ccc(Cl)cc2C1=Cc1cc(Cl)c(O)c(Cl)c1 | cell-free assay | – | – | – | 0.5 µM | remaining signal | 88.2%
Cc1nc(N2CC[C@@H](O)C2)ncc1-c1cc(C(F)(F)F)cc2[nH]ncc12 | binding | – | competition with immobilised ligand | – | 1 µM | remaining binding | 100%
Oc1cccc(-c2nc(N3CCOCC3)c3oc4ncccc4c3n2)c1 | enzyme activity | inhibitor | – | – | 10 µM | remaining activity | 112%

Structure (SMILES) | observed | action | method | cells | concentration | endpoint | result
O=C1C(Cl)=C(N2C(=O)CCC2=O)C(=O)c2ccccc21 | enzyme activity | inhibitor | – | – | 0.5 µM | remaining activity | 99.3%
O=C(NC[C@@H]1[C@H]2CN(C(=O)OCc3cc(C(F)(F)F)cc(C(F)(F)F)c3)C[C@@H]12)c1ccc2[nH]nnc2c1 | cell-free assay | – | competition with immobilised ligand | – | 1 µM | remaining binding | 100%
Cn1c2c(c3ccccc31)C(C#N)C(C)(C)NC2=O (stereo not shown) | thermal stability | – | DSF | – | 10 µM | ΔTm | -0.4 °C
Cc1cc(-n2nc(Cc3cc(F)cc(C(F)(F)F)c3)nc2C)ccc1C(N)=O | cell-free assay | – | competition with immobilised ligand | – | 1 µM | remaining binding | 100%
FC(F)(F)Oc1cccc(-c2cnc3ccc(-c4ccncc4)nn23)c1 | enzyme activity | inhibitor | radiometric | – | 1 µM | activity vs control | 105%
Cn1c2c(c3ccc(Cl)c(Cl)c31)C(C#N)C1(CCCC1)NC2=O (stereo not shown) | thermal stability | – | DSF | – | 10 µM | ΔTm | -0.2 °C
Nc1nc(Nc2ccccc2)sc1C(=O)c1c(F)cccc1F | enzyme activity | inhibitor | – | – | 10 µM | remaining activity | 72%
N#CC1c2c([nH]c3c(Cl)c(Cl)ccc23)C(=O)NC12CCCCC2 (racemic) | thermal stability | – | DSF | – | 10 µM | ΔTm | 0.1 °C
COc1ccc2c(c1)O[C@H](c1ccc(OC)c(OC)c1)C[C@@H]2NC(=O)C1(c2ccc3c(c2)OC(F)(F)O3)CC1 | cell-free assay | – | competition with immobilised ligand | – | 1 µM | remaining binding | 100%
CCCS(=O)(=O)Nc1ccc(F)c(C(=O)c2c[nH]c3ncc(-c4ccc(Cl)cc4)cc23)c1F | enzyme activity | inhibitor | – | – | 1 µM | inhibition | < 20%
CCN1CCN(Cc2ccc(NC(=O)c3ccc(C)c(Oc4ccnc5[nH]ccc45)c3)cc2C(F)(F)F)CC1 | target engagement in cells | inhibitor | chemoproteomics | A-375 | 5 µM | inhibition | -51.2%
O=C(N[C@H]1CCCCC/C=C\C2C[C@@]2(C(=O)O)NC(=O)[C@@H]2C[C@@H](Oc3ccncc3)CN2C1=O)OC1CCCC1 (stereo partly shown) | binding | – | competition with immobilised ligand | – | 1 µM | remaining binding | 69%
CNC(=O)c1cc(Oc2ccc(NC(=O)Nc3ccc(Cl)c(C(F)(F)F)c3)cc2)ccn1 | cell-free assay | – | – | – | 0.5 µM | remaining signal | 105%
N#CC1(c2ccccn2)CCN(Cc2cc(C(=O)N3CCCC3)c(=O)n3ccccc23)CC1 | cell-free assay | – | competition with immobilised ligand | – | 1 µM | remaining binding | 91%
FC(F)c1nc2ccccc2n1-c1nc(N2CCOCC2)nc(N2CCOCC2)n1 | enzyme activity | inhibitor | – | – | 10 µM | remaining activity | 106%
O=C(Nc1cccnn1)N1CCC(=Cc2cccc(Oc3ccc(C(F)(F)F)cn3)c2)CC1 | cell-free assay | – | competition with immobilised ligand | – | 1 µM | remaining binding | 100%
O=C(Nc1cnn(-c2csc(C(=O)NC3COC3)c2)c1)Nc1ccccc1Cl | enzyme activity | inhibitor | – | – | 5 µM | remaining activity | 92.8%
